ChEMBL document CHEMBL1142726, “In search of a novel anti-HIV drug: multidisciplinary coordination in the discovery of 4-[[4-[[4-[(1E)-2-cyanoethenyl]-2,6-dimethylphenyl]amino]-2- pyrimidinyl]amino]benzonitrile (R278474, rilpivirine)” (J Med Chem, 2005)

Legend:
[1] = test system: Human immunodeficiency virus 1; experiment: Effective concentration against rhuman immunodeficiency virus type 1 K103N and Y181C mutant strains; type: functional, organism-based
[2] = test system: Human immunodeficiency virus 1; experiment: Effective concentration against human immunodeficiency virus type 1 wild type; type: functional, organism-based
Summary of the method: (§1)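 MT-4 human T cells infected with wild-type or mutant HIV-1, exposed to a range of compound concentrations in medium with 10% fetal calf serum. After 5 days at 37 °C, viability of infected and mock-infected cells was read by automated MTT colorimetric assay. […] 95% confidence limits are approximately EC50/4 to EC50×4.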

[3] = test system: Human immunodeficiency virus 1; experiment: Effective concentration against human immunodeficiency virus type 1 Y188L mutant strain; type: functional, organism-based; summary of the method: as §1
[4] = test system: Human immunodeficiency virus 1; experiment: Effective concentration against rhuman immunodeficiency virus type 1 Y181C mutant strain; type: functional, organism-based; summary of the method: as §1
[5] = test system: Human immunodeficiency virus 1; experiment: Effective concentration against human immunodeficiency virus type 1 K103N mutant strain; type: functional, organism-based; summary of the method: as §1
[6] = test system: Human immunodeficiency virus 1; experiment: Effective concentration against rhuman immunodeficiency virus type 1 L100I mutant strain; type: functional, organism-based; summary of the method: as §1
[7] = test system: Human immunodeficiency virus 1; experiment: Effective concentration against human immunodeficiency virus type 1 G190S mutant strain; type: functional, organism-based; summary of the method: as §1
[8] = test system: Human immunodeficiency virus 1; experiment: Effective concentration against human immunodeficiency virus type 1 L100I mutant strain; type: functional, organism-based; summary of the method: as §1
[9] = test system: Human immunodeficiency virus 1; experiment: Effective concentration against human immunodeficiency virus type 1 Y181C mutant was determined; type: functional, organism-based; summary of the method: as §1
[10] = test system: Human immunodeficiency virus 1; experiment: Effective concentration against human immunodeficiency virus type 1 K103N and Y181C mutant strain; type: functional, organism-based; summary of the method: as §1
[11] = test system: Human immunodeficiency virus 1; experiment: Effective concentration against human immunodeficiency virus type 1 wild type srtain; type: functional, organism-based
Summary of the method: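 MT-4 human T-cells infected with wild-type HIV-1 and exposed to a range of compound concentrations in medium with 10% fetal calf serum. After 5 days at 37 °C, viability was read by automated MTT colorimetric assay, with mock-infected cells run in parallel.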

[12] = Area under the concentration time curve in dog (intravenous dosage of 1.25 mg/kg) was determined; type: ADME, organism-based, Canis lupus familiaris; set-up: dose 1.25 mg/kg, route intravenous; conditions: in vivo
Summary of the method: (§2)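 Pharmacokinetics after single iv dosing of drug formulated in PEG 400. Species: Sprague-Dawley rat (4 mg/kg), beagle dog, cynomolgus monkey and white New Zealand rabbit (1.25 mg/kg each). Elimination half-life (t1/2) and exposure (AUCinf) calculated from plasma concentration–time data.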

[13] = In vivo half life in dog was determined after oral administration; type: ADME, organism-based, Canis lupus familiaris
Summary of the method: (§3)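 Oral administration of drug formulated in PEG 400 to Sprague-Dawley rat and beagle dog. Elimination half-life calculated from plasma concentration–time data.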

[14] = test system: Human immunodeficiency virus 1; experiment: Effective concentration against human immunodeficiency virus type 1 K103N and Y181C mutant strains; type: functional, organism-based; summary of the method: as §1
[15] = test system: Human immunodeficiency virus 1; experiment: Effective concentration against human immunodeficiency virus type 1 Y181C mutant strain; type: functional, organism-based; summary of the method: as §1
[16] = Area under the concentration time curve value in rat (intravenous dosage of 4 mg/kg) was determined; type: ADME, organism-based; set-up: dose 4 mg/kg, route intravenous; conditions: in vivo; summary of the method: as §2
[17] = Half life in rat was determined after intravenous administration; type: ADME, organism-based; conditions: in vivo; summary of the method: as §2
[18] = Area under the concentration time curve in rabbit (intravenous dosage of 1.25 mg/kg) was determined; type: ADME, organism-based, Oryctolagus cuniculus; set-up: dose 1.25 mg/kg, route intravenous; conditions: in vivo; summary of the method: as §2
[19] = Half life in rat was determined after oral administration; type: ADME, organism-based; conditions: in vivo; summary of the method: as §3
[20] = Area under the concentration time curve in monkey (intravenous dosage of 1.25 mg/ kg) was determined; type: ADME; conditions: cercopithecidae, in vivo; summary of the method: as §2
[21] = test system: Human immunodeficiency virus 1; experiment: Effective concentration against rhuman immunodeficiency virus type 1 wild type mutant strain; type: functional, organism-based; summary of the method: as §1
[22] = Half life in dog was determined by intravenous administration; type: ADME, organism-based, Canis lupus familiaris; conditions: in vivo; summary of the method: as §2
[23] = test system: Human immunodeficiency virus 1; experiment: Effective concentration against human immunodeficiency virus type 1Y181C mutant strain; type: functional, organism-based; summary of the method: as §1
[24] = test system: Human immunodeficiency virus 1; experiment: Effective concentration against human immunodeficiency virus type 1 in K103N mutant strain; type: functional, organism-based; summary of the method: as §1
[25] = test system: Human immunodeficiency virus 1; experiment: Effective concentration against human immunodeficiency virus type 1 wild type strain; type: functional, organism-based

Cc1ccnc2c1NC(=O)c1cccnc1N2C1CC1 [NEVIRAPINE] gave an EC50 [1] of 10000 nM, an EC50 [2] of 81 nM and an EC50 [3] of 10000 nM. It also gave an EC50 [4] of 10000 nM, an EC50 [5] of 2880 nM and an EC50 [6] of 597 nM. For the same compound, the EC50 [7] was 1000 nM.
Work on O=C1Nc2ccc(Cl)cc2[C@@](C#CC2CC2)(C(F)(F)F)O1 [EFAVIRENZ] yielded an EC50 [8] of 35 nM, an EC50 [9] of 2 nM and an EC50 [3] of 78 nM. The EC50 [5] was 28 nM, the EC50 [10] was 37 nM and the EC50 [7] was 275 nM. The EC50 [11] was 1.4 nM.
For Cc1cc(/C=C/C#N)cc(C)c1Nc1ccnc(Nc2ccc(C#N)cc2)n1 [RILPIVIRINE], the AUC [12] was 8700 ng·h/mL, the EC50 [8] was 0.4 nM and the half-life [13] was 39 h. The EC50 [14] was 1 nM, the EC50 [15] was 1.3 nM and the AUC [16] was 3100 ng·h/mL. For the same compound, the half-life [17] was 4.4 h, the EC50 [3] was 2 nM and the EC50 [5] was 0.3 nM. For the same compound, the AUC [18] was 44000 ng·h/mL, the half-life [19] was 2.8 h and the AUC [20] was 1400 ng·h/mL. The EC50 [21] was 0.4 nM, the EC50 [7] was 0.1 nM and the half-life [22] was 31 h.
For Cc1cc(C)c(Nc2ccnc(Nc3ccc(C#N)cc3)n2)c(C)c1 [DAPIVIRINE], the EC50 [23] was 7 nM, the EC50 [8] was 11 nM and the EC50 [24] was 2 nM. It also gave an EC50 [3] of 37 nM, an EC50 [7] of 2 nM and an EC50 [25] of 1.2 nM.
